From ChEMBL document CHEMBL1123290, “Synthesis, antimalarial activity, and quantitative structure-activity relationships of tebuquine and a series of related 5-[(7-chloro-4-quinolinyl)amino]-3-[(alkylamino)methyl] [1,1'-biphenyl]-2-ols and N omega-oxides” (1986) come the findings set out here.

Assay type in all cases: functional
Assay [1] deals with Plasmodium berghei. Put plainly: Antimalarial activity as 60-day survivors in infected mice (Mus musculus) after single 320mg/kg subcutaneous dose 72 hr post infection. The method, boiled down: (§1)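 Mice were infected with a normal drug-sensitive Plasmodium berghei strain. At 72 h postinfection each received one subcutaneous dose of compound dissolved or suspended in peanut oil, in five-mouse groups per dose. The read-out was the number of mice alive at 60 days postinfection, which were scored as cured.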

Assay [2] deals with Plasmodium berghei. In words: Change in mean survival time for control (average 6.2 days) versus treated mice (Mus musculus) after 160 mg/kg subcutaneous dose.
Assay [3] relates to Plasmodium berghei. Put plainly: Change in mean survival time of Plasmodium berghei infected mice (Mus musculus) after […] subcutaneous dose.
Assay [4] deals with Plasmodium berghei. In words: Change in mean survival time of Plasmodium berghei infected mice (Mus musculus) on 1.25 mg/kg subcutaneous dose.
Assay [5] has as its system Plasmodium berghei. Put plainly: Change in mean survival time in control (average 6.2 days) versus treated mice (Mus musculus) after 80 mg/kg subcutaneous dose.
Assay [6] deals with Plasmodium berghei. Put plainly: Antimalarial activity in primary screen.
Assay [7] concerns Plasmodium berghei. Put plainly: Change in mean survival time for control (average 6.2 days) versus treated mice (Mus musculus) 72 hrs after […] subcutaneous dose.
Assay [8] relates to Mus musculus. Put plainly: Antimalarial activity, administered as a single subcutaneous dose of 640 mg/kg, 72 hrs post infection measured as number of mice (Mus musculus) surviving at 60 days post infection. The gist of the method:
as §1

Assay [9] concerns Plasmodium berghei. Put plainly: Change in mean survival time for control (average 6.2 days) versus treated mice (Mus musculus) after 320 mg/kg subcutaneous dose.
Assay [10] deals with Plasmodium berghei. Put plainly: Change in mean survival time for control (average 6.2 days) versus treated mice (Mus musculus) after 20 mg/kg subcutaneous dose.
Assay [11] deals with Plasmodium berghei. In words: Difference in mean survival time of Plasmodium berghei infected mice (Mus musculus) after 10 mg/kg subcutaneous dose.
The subject of assay [12] is Plasmodium berghei. Put plainly: Change in mean survival time for control (average 6.2 days) versus treated mice (Mus musculus) after 40 mg/kg subcutaneous dose.
The test system of assay [13] is Plasmodium berghei. In words: Antimalarial activity as 60-day survivors in Plasmodium berghei infected mice (Mus musculus) after single 160mg/kg subcutaneous dose 72 hr post infection. The method, boiled down: as §1
The test system of assay [14] is Mus musculus. In words: Antimalarial activity, administered as a single subcutaneous dose of 80 mg/kg, 72 hrs post infection measured as number of mice (Mus musculus) surviving at 60 days post infection. The method, boiled down:
as §1

The subject of assay [15] is Mus musculus. Put plainly: Antimalarial activity, administered as a single subcutaneous dose of 40 mg/kg, 72 hrs post infection measured as number of mice (Mus musculus) surviving at 60 days post infection. The gist of the method: as §1
Assay [16] deals with Plasmodium berghei. Put plainly: Change in mean survival time of Plasmodium berghei infected mice (Mus musculus) after 5 mg/kg subcutaneous dose.
Assay [17] deals with Plasmodium berghei. Put plainly: Antimalarial activity as 60-day survivors in infected mice (Mus musculus) after single 20 mg/kg subcutaneous dose 72hr post infection. The method, boiled down: as §1

As to `CCN(CC)Cc1cc(Nc2cc[n+]([O-])c3cc(Cl)ccc23)cc(-c2ccc(OC)cc2)c1O`, the “No. of mice cured” value with Plasmodium berghei [1] was determined as 1; in the assay with Mus musculus [8], 2. Moreover, the “Delta MST” value with Plasmodium berghei [2] is 7.3; with Plasmodium berghei [3] it was -0.1 days; in the assay with Plasmodium berghei [4], 0.1 days; in the assay on Plasmodium berghei [5], 9.1 days; in the assay on Plasmodium berghei [7] it was 15 days; with Plasmodium berghei [9] it was 8.2 days. Moreover, the results for the “Delta MST” value in the assay with Plasmodium berghei [10], in the assay on Plasmodium berghei [11] and in the assay with Plasmodium berghei [12] were 3.7 days, 1.1 days and 7.3 days, respectively. The same molecule had an ED30 in the assay on Plasmodium berghei [6] of 423 mg/kg.

For `CCN(CC)Cc1cc(Nc2cc[n+]([O-])c3cc(Cl)ccc23)cc(-c2ccc(Cl)c(Cl)c2)c1O`, the “No. of mice cured” value with Plasmodium berghei [1] was found to be 5; in the assay on Plasmodium berghei [13], 2; with Mus musculus [14], 2; in the assay on Mus musculus [15], 1; in the assay on Mus musculus [8], 5. The “Delta MST” value in the assay with Plasmodium berghei [2] is 29.1 days; in the assay with Plasmodium berghei [3], -0.1 days; in the assay on Plasmodium berghei [4], -0.1 days; in the assay on Plasmodium berghei [5], 25.7 days; in the assay on Plasmodium berghei [16], 0.7 days; in the assay with Plasmodium berghei [10] it was 12 days. Also, the “Delta MST” value with Plasmodium berghei [11] worked out at 5.9 days; in the assay with Plasmodium berghei [12], 21.2 days. The ED30 in the assay on Plasmodium berghei [6] was found to be 36.6 mg/kg.

With `CCN(CC)Cc1cc(Nc2cc[n+]([O-])c3cc(Cl)ccc23)cc(-c2ccncc2)c1O`, the “No. of mice cured” value was 2 in the assay on Plasmodium berghei [1] and 3 in the assay with Mus musculus [8]. Also, the “Delta MST” value in the assay with Plasmodium berghei [2] was 10.7 days; in the assay with Plasmodium berghei [5], 8.3 days; with Plasmodium berghei [7] it was 21.9 days; with Plasmodium berghei [9], 12.6 days; with Plasmodium berghei [10], 3.3 days; with Plasmodium berghei [12], 5.7 days. For the same molecule, the ED30 in the assay with Plasmodium berghei [6] is 330 mg/kg.

For `[O-][n+]1ccc(Nc2cc(CN3CCCC3)c(O)c(-c3ccc(Cl)c(Cl)c3)c2)c2ccc(Cl)cc21`, the “No. of mice cured” value amounted to 5 in the assay with Plasmodium berghei [1], 3 in the assay with Plasmodium berghei [13], 2 in the assay on Mus musculus [14] and 5 with Mus musculus [8]. Moreover, the “Delta MST” value in the assay with Plasmodium berghei [2] is 24.4 days; in the assay with Plasmodium berghei [3] it was -0.1 days; in the assay with Plasmodium berghei [4] it was -0.1 days; in the assay with Plasmodium berghei [5], 25.4 days; in the assay on Plasmodium berghei [16], 0.7 days; in the assay on Plasmodium berghei [10] it was 7.9 days. Further, the “Delta MST” value with Plasmodium berghei [11] worked out at 2.3 days; in the assay with Plasmodium berghei [12], 10.7 days.

For the molecule `CCN(CC)Cc1cc(Nc2cc[n+]([O-])c3cc(Cl)ccc23)cc(-c2ccccn2)c1O`, the “No. of mice cured” value in the assay with Plasmodium berghei [1] and with Mus musculus [8] was 1 in each case. Moreover, the “Delta MST” value is 3 days with Plasmodium berghei [2]; 1 days in the assay on Plasmodium berghei [5]; 9.1 days in the assay with Plasmodium berghei [7]; 5.1 days with Plasmodium berghei [9]; 0.4 days with Plasmodium berghei [10]; 0 days in the assay on Plasmodium berghei [12]. This molecule also returned an ED30 with Plasmodium berghei [6] of 550 mg/kg.

As to `CCN(CC)Cc1cc(Nc2cc[n+]([O-])c3cc(Cl)ccc23)cc(-c2ccc(C)cc2)c1O`, the “Delta MST” value in the assay with Plasmodium berghei [2] turned out to be 5.1 days; in the assay on Plasmodium berghei [5], 4.3 days; in the assay on Plasmodium berghei [7], 10.5 days; in the assay with Plasmodium berghei [9], 15.7 days; in the assay with Plasmodium berghei [12], 0.5 days. Further, in the assay with Plasmodium berghei [17], the “No. of mice cured” value came to 1.3.

`CCN(CC)Cc1cc(Nc2cc[n+]([O-])c3cc(Cl)ccc23)cc(-c2ccccc2C(F)(F)F)c1O`: the “No. of mice cured” value was determined as 5 with Plasmodium berghei [1], 4 with Plasmodium berghei [13] and 5 in the assay on Mus musculus [8]. The “Delta MST” value in the assay on Plasmodium berghei [2] turned out to be 24.7 days; with Plasmodium berghei [3] it was 0.1 days; in the assay with Plasmodium berghei [4] it was 0.5 days; in the assay with Plasmodium berghei [5], 24.7 days; with Plasmodium berghei [16] it was 0.7 days; in the assay on Plasmodium berghei [10], 7.7 days. Moreover, the figures for the “Delta MST” value in the assay with Plasmodium berghei [11] and in the assay with Plasmodium berghei [12] were 4.1 days and 15.5 days, respectively. The molecule further displayed an ED30 in the assay on Plasmodium berghei [6] of 56.1 mg/kg.

Take `CCN(CC)Cc1cc(Nc2cc[n+]([O-])c3cc(Cl)ccc23)cc(-c2ccccc2)c1O`: the “No. of mice cured” value in the assay with Plasmodium berghei [1] is 3; with Plasmodium berghei [13], 5; in the assay with Mus musculus [14], 2; with Mus musculus [8] it was 3. For the same molecule, the “Delta MST” value turned out to be 0.3 days in the assay on Plasmodium berghei [3]; 0.3 days with Plasmodium berghei [4]; 19.9 days with Plasmodium berghei [5]; 23.9 days in the assay on Plasmodium berghei [7]; 5.1 days in the assay on Plasmodium berghei [16]; 24.9 days in the assay with Plasmodium berghei [9]. Further, the “Delta MST” value in the assay on Plasmodium berghei [10] was 17.4 days; in the assay with Plasmodium berghei [11], 7.7 days; in the assay with Plasmodium berghei [12], 29.6 days. Besides, in the assay with Plasmodium berghei [6], the ED30 was 26.3 mg/kg.

For `CCN(CC)Cc1cc(Nc2cc[n+]([O-])c3cc(Cl)ccc23)cc(-c2ccccc2Cl)c1O`, the “No. of mice cured” value is on record as 3 in the assay with Plasmodium berghei [1]; 3 in the assay with Plasmodium berghei [13]; 2 in the assay on Mus musculus [14]; 1 with Mus musculus [15]; 5 with Mus musculus [8]. In addition, the “Delta MST” value in the assay on Plasmodium berghei [2] was 33.4 days; in the assay with Plasmodium berghei [3], -0.2 days; in the assay on Plasmodium berghei [4] it was -0.2 days; in the assay on Plasmodium berghei [5], 34.9 days; with Plasmodium berghei [16], 6.4 days; in the assay on Plasmodium berghei [9], 41.9 days. Also, the results for the “Delta MST” value with Plasmodium berghei [10], in the assay on Plasmodium berghei [11] and in the assay with Plasmodium berghei [12] were 19.2 days, 8 days and 25.8 days, respectively. The molecule also had an ED30 with Plasmodium berghei [6] of 27.4 mg/kg.

Consider `CCN(CC)Cc1cc(Nc2cc[n+]([O-])c3cc(Cl)ccc23)cc(-c2ccc(F)cc2)c1O`, for which the “No. of mice cured” value with Plasmodium berghei [1] was found to be 4; in the assay on Plasmodium berghei [13], 5; in the assay with Mus musculus [14] it was 4; in the assay with Mus musculus [15], 2. In addition, the “Delta MST” value stood at 2.1 days in the assay with Plasmodium berghei [3]; 0.5 days in the assay with Plasmodium berghei [4]; 23.6 days in the assay with Plasmodium berghei [5]; 15 days in the assay on Plasmodium berghei [7]; 5.1 days in the assay with Plasmodium berghei [16]; 8.6 days in the assay with Plasmodium berghei [9]. Moreover, the figures for the “Delta MST” value in the assay on Plasmodium berghei [10], in the assay with Plasmodium berghei [11] and with Plasmodium berghei [12] were 14.1 days, 10.5 days and 21.7 days, respectively. The molecule also returned an ED30 in the assay with Plasmodium berghei [6] of 19.7 mg/kg.

For `CCN(CC)Cc1cc(Nc2cc[n+]([O-])c3cc(Cl)ccc23)cc(-c2ccccc2OC)c1O`, the entries for the “No. of mice cured” value in the assay with Plasmodium berghei [1], in the assay on Plasmodium berghei [13] and with Mus musculus [8] were 1, 2 and 1, respectively. Besides, the “Delta MST” value with Plasmodium berghei [2] was 8.9 days; in the assay with Plasmodium berghei [5], 8.7 days; in the assay with Plasmodium berghei [7] it was 27.2 days; with Plasmodium berghei [9], 36.2 days; with Plasmodium berghei [10] it was 0.7 days; with Plasmodium berghei [12] it was 6.9 days. In the assay with Plasmodium berghei [6], this molecule returned an ED30 of 170 mg/kg.

Consider `CC(C)(C)NCc1cc(Nc2cc[n+]([O-])c3cc(Cl)ccc23)cc(-c2ccc(Cl)c(Cl)c2)c1O`, for which the “No. of mice cured” value is 3 in the assay with Plasmodium berghei [1], 1 in the assay on Plasmodium berghei [13], 1 with Mus musculus [14] and 2 in the assay with Mus musculus [8]. Also, the “Delta MST” value with Plasmodium berghei [2] is 25.9 days; in the assay on Plasmodium berghei [3], -0.1 days; in the assay with Plasmodium berghei [4] it was -0.3 days; with Plasmodium berghei [5], 23.2 days; in the assay on Plasmodium berghei [16] it was 0.5 days; in the assay on Plasmodium berghei [9] it was 25.9 days. In addition, the results for the “Delta MST” value in the assay on Plasmodium berghei [10], in the assay with Plasmodium berghei [11] and with Plasmodium berghei [12] were 5.9 days, 2.9 days and 8.9 days, respectively.

As for `CCN(CC)Cc1cc(Nc2cc[n+]([O-])c3cc(Cl)ccc23)cc(-c2cccc(F)c2)c1O`, the “No. of mice cured” value with Plasmodium berghei [1] worked out at 3; with Plasmodium berghei [13], 3; in the assay on Mus musculus [14] it was 2; with Mus musculus [8], 1. Also, the “Delta MST” value in the assay with Plasmodium berghei [2] is 29.6 days; with Plasmodium berghei [3], 0.5 days; in the assay with Plasmodium berghei [4], -0.1 days; in the assay on Plasmodium berghei [5], 22.6 days; in the assay with Plasmodium berghei [7] it was 14.8 days; in the assay on Plasmodium berghei [16] it was 4.5 days. For the same molecule, the “Delta MST” value in the assay with Plasmodium berghei [9] worked out at 24.1 days; in the assay on Plasmodium berghei [10] it was 27.2 days; with Plasmodium berghei [12] it was 22.8 days. In the assay with Plasmodium berghei [6], this molecule returned an ED30 of 33.7 mg/kg.
